This is an account of results in ChEMBL document CHEMBL4118021, “Studies of TAK1-centered polypharmacology with novel covalent TAK1 inhibitors” (Bioorg Med Chem, 2017).

Calls of active or inactive are those of the source. The calls are words filed in the database; no cut-off is given here.

Test [1] concerns the target ATP synthase F(1) complex subunit alpha, mitochondrial (Homo sapiens) (UniProt P25705). Put plainly: Binding affinity to ATP5A1 in human NCI-H358 cells at 1 uM by mass spectrometry based pull down assay. Type of test: cell-based.
Test [2] concerns the target TBC1 domain family member 15 (Homo sapiens) (UniProt Q8TC07). Put plainly: Binding affinity to TBC1D15 in human NCI-H358 cells at 1 uM by mass spectrometry based pull down assay. Type of test: cell-based.
Test [3] has as its target 80S Ribosome (Homo sapiens) (UniProt P08865+P42677+P62753+P15880+P23396+P61247+P62701+P22090+P46782+P62081+P62241+P46781+P46783+P62280+P25398+P62277+P62263+P62841+P62244+P62249+P08708+P62269+P39019+P60866+P63220+P62266+P62847+P62851+P62854+P62979+P62857+P62273+P62861+P39023+P36578+P46777+Q02878+P18124+P62424+P62917+P32969+P27635+P62906+P62913+P30050+P26373+P40429+P50914+P61313+P18621+Q07020+Q02543+P84098+P46778+P35268+P62829+P62750+P83731+P61254+P61353+P46776+P46779+P47914+P62888+P62899+P62910+P49207+P42766+P18077+Q9Y3U8+P83881+P61927+P61513+P63173+P62891+P62945+P05388+P05386). The experiment in a line: Binding affinity to RPS24 in human NCI-H358 cells at 1 uM by mass spectrometry based pull down assay. Type of test: cell-based.

The target of test [4] is 5'-nucleotidase domain-containing protein 1 (Homo sapiens) (UniProt Q5TFE4). The experiment in a line: Binding affinity to NT5DC1 in human NCI-H23 cells at 1 uM by mass spectrometry based pull down assay. Type of test: cell-based.
Test [5] deals with TGF-beta-activated kinase 1 and MAP3K7-binding protein 3 (Homo sapiens) (UniProt Q8N5C8). Put plainly: Binding affinity to TAB3 in human NCI-H23 cells at 1 uM by mass spectrometry based pull down assay. Type of test: cell-based.
In test [6] the target is Alpha-2-HS-glycoprotein (Homo sapiens) (UniProt P02765). Put plainly: Binding affinity to AHSG in human NCI-H23 cells at 1 uM by mass spectrometry based pull down assay. Type of test: cell-based. In a few lines:
(§1)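 NCI-H23 or NCI-H358 cells were grown and lysed. Lysates were incubated overnight at 4 °C with 1 μM biotinylated covalent probe or DMSO, then pulled down on streptavidin beads. Proteins were run on polyacrylamide gels and stained with Coomassie. Bands were excised, digested and identified by mass spectrometry.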

In test [7] the target is Signal transducer and activator of transcription 1-alpha/beta (Homo sapiens) (UniProt P42224). The experiment in a line: Binding affinity to STAT1 in human NCI-H358 cells at 1 uM by mass spectrometry based pull down assay. Type of test: cell-based.
The target in test [8] is Lactoylglutathione lyase (Homo sapiens) (UniProt Q04760). Put plainly: Binding affinity to GLO1 in human NCI-H358 cells at 1 uM by mass spectrometry based pull down assay. Type of test: cell-based.
Test [9] deals with Protein NipSnap homolog 1 (Homo sapiens) (UniProt Q9BPW8). The experiment in a line: Binding affinity to NIPSNAP1 in human NCI-H23 cells at 1 uM by mass spectrometry based pull down assay. Type of test: cell-based.
Test [10] deals with Aldehyde dehydrogenase family 16 member A1 (Homo sapiens) (UniProt Q8IZ83). The experiment in a line: Binding affinity to ALDH16A1 in human NCI-H358 cells at 1 uM by mass spectrometry based pull down assay. Type of test: cell-based. The procedure, abridged:
as §1

Test [11] deals with NAD(P)H dehydrogenase [quinone] 1 (Homo sapiens) (UniProt P15559). Put plainly: Binding affinity to NQO1 in human NCI-H23 cells at 1 uM by mass spectrometry based pull down assay. Type of test: cell-based.
Test [12] concerns the target Eukaryotic translation initiation factor 6 (Homo sapiens) (UniProt P56537). Put plainly: Binding affinity to EIF6 in human NCI-H23 cells at 1 uM by mass spectrometry based pull down assay. Type of test: cell-based.
For test [13], the target named is Mitogen-activated protein kinase 12 (Homo sapiens) (UniProt P53778). Put plainly: Inhibition of p38g in human SKCO1 cells at 1 uM after 4 hrs using biotin labeled DLKPGNLAVNEDCELK probe by mass-spectrometric analysis relative to control. Type of test: cell-based.
In a further test the test system is NCI-H23. The experiment in a line: Antiproliferative activity against human NCI-H23 cells harboring KRAS G12C mutant at. Type of test: functional, cell-based.
Test [14] addresses Dual specificity mitogen-activated protein kinase kinase 2 (Homo sapiens) (UniProt P36507). Put plainly: Inhibition of full length human MEK2 (1 to 400 residues) expressed in mammalian expression system assessed as enzyme activity at 1 uM by KINOMEScan assay relative to control. Details: scale not given: the % may be the effect or the level left. The procedure, abridged: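 In vitro ATP-site competition binding assay (KinomeScan) across a panel of 456 kinases. Compound was tested at 1 and 10 μM. The read-out is the binding inhibition score relative to control.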

In test [15] the target is T1, Serine/threonine-protein kinase D2 (Homo sapiens) (UniProt Q9BZL6).
T1 sequence (whole entry): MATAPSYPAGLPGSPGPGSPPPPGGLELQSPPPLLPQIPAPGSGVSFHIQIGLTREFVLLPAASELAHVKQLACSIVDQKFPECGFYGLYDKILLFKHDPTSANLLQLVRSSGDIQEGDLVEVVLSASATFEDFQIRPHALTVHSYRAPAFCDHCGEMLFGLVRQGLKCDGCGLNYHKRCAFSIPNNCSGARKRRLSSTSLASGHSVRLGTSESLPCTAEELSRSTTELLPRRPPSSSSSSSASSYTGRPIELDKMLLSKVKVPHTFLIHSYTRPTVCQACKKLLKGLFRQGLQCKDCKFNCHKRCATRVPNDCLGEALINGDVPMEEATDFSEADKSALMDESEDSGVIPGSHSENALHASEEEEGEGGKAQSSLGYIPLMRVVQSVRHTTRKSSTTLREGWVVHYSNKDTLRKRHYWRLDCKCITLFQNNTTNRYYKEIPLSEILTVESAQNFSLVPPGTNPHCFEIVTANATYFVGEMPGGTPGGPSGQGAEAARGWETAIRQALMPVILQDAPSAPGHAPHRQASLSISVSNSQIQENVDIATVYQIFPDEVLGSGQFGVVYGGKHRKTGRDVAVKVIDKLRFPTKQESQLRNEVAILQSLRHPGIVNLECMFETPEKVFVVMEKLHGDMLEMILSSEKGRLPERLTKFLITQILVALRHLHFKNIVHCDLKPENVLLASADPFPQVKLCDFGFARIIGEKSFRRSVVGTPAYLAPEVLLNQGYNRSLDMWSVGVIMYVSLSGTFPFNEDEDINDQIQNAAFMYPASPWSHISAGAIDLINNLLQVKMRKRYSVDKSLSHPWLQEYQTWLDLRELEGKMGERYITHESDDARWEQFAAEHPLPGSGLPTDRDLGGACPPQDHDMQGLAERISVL
Put plainly: Inhibition of human PRKD2 (519 to 838 residues) expressed in bacterial expression system assessed as enzyme activity at 1 uM by KINOMEScan assay relative to control. More on the design: scale not given: the % may be the effect or the level left. In a few lines: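 In vitro ATP-site competition binding assay across a panel of 456 kinases, with compound tested at 1 and 10 μM.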

Chain of Dual specificity mitogen-activated protein kinase kinase 2 (Homo sapiens) (P36507 whole entry, the tested form may be a part): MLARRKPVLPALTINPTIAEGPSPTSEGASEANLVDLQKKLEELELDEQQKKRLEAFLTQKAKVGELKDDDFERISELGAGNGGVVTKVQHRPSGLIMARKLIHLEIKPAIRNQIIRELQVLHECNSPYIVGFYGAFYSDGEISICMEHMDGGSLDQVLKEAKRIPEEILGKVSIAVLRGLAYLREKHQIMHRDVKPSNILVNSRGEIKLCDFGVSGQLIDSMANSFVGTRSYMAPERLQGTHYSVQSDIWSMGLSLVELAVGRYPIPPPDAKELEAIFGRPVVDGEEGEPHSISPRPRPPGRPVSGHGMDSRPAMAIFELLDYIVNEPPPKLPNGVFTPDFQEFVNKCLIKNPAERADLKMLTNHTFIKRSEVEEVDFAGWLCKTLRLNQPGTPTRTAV
Chain of Aldehyde dehydrogenase family 16 member A1 (Homo sapiens) (Q8IZ83 whole entry): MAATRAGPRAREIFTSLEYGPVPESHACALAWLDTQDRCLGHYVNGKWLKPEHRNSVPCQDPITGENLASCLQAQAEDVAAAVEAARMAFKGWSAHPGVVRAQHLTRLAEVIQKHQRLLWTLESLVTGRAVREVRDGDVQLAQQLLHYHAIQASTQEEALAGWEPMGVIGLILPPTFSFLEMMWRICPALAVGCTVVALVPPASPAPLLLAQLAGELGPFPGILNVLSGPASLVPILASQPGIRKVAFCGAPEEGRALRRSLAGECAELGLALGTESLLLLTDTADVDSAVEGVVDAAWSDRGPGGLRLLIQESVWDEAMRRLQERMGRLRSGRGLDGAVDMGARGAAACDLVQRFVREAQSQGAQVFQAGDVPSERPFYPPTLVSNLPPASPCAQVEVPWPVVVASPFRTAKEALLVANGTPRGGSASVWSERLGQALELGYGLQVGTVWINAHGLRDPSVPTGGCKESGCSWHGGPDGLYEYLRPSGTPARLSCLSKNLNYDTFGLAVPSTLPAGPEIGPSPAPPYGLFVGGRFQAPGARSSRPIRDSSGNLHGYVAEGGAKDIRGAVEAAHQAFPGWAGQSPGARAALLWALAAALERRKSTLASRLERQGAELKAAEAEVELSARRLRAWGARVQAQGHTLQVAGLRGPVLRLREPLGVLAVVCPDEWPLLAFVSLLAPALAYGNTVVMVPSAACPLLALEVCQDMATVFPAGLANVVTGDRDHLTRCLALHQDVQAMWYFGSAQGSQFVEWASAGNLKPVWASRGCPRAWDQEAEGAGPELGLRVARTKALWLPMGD
Chain of Lactoylglutathione lyase (Homo sapiens) (Q04760 2-184 limits assumed): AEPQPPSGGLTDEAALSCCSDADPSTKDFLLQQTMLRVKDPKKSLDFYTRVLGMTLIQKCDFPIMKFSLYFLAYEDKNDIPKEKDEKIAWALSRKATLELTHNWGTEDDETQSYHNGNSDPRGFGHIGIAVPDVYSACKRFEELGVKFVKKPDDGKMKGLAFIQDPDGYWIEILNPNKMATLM
Chain of NAD(P)H dehydrogenase [quinone] 1 (Homo sapiens) (P15559 whole entry): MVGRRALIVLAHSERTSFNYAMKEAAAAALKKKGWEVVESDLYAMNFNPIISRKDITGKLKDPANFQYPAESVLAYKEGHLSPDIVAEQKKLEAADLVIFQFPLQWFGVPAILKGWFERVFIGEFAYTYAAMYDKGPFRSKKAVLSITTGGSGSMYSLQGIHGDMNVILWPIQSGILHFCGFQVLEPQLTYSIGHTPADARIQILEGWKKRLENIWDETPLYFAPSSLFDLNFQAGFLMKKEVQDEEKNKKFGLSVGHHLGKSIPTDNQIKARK
Chain of TBC1 domain family member 15 (Homo sapiens) (Q8TC07 whole entry, the tested form may be a part): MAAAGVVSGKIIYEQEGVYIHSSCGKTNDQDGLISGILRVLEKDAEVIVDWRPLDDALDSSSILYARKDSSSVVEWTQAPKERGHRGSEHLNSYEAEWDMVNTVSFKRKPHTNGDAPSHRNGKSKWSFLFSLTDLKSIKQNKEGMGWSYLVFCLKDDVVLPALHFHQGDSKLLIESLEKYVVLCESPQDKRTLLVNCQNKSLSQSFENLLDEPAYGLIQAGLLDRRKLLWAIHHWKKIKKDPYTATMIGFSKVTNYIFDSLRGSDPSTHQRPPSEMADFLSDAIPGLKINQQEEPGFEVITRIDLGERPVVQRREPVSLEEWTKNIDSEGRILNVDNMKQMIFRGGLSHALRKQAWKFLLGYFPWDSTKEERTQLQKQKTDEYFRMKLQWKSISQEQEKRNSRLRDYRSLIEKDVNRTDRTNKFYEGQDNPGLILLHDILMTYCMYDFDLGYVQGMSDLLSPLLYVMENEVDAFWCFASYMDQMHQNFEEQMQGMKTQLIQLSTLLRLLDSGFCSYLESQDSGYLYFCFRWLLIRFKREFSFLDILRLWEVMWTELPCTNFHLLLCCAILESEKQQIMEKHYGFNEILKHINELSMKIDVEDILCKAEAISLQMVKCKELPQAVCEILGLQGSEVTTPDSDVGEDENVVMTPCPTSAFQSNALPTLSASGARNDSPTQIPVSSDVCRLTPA
Chain of Signal transducer and activator of transcription 1-alpha/beta (Homo sapiens) (P42224 whole entry): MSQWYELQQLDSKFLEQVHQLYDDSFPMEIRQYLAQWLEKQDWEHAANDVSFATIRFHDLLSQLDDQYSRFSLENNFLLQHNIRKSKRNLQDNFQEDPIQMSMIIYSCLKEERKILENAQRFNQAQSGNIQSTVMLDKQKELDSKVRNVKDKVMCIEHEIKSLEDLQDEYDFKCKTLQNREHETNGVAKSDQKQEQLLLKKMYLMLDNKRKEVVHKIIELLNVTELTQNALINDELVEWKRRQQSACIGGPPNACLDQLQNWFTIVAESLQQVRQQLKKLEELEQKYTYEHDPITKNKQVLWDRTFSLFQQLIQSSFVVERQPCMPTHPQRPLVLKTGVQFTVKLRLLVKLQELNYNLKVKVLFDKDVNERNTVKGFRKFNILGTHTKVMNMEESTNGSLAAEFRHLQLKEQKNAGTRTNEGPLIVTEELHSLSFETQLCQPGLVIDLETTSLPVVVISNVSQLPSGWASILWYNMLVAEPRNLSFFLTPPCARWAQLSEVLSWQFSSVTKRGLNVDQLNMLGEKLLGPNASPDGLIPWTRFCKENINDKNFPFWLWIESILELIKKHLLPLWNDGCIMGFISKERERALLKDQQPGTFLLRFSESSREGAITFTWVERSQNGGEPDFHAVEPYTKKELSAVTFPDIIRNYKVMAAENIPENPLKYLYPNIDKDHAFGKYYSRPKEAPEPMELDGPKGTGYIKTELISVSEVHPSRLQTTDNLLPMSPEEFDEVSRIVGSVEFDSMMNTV
Chain of Protein NipSnap homolog 1 (Homo sapiens) (Q9BPW8 whole entry): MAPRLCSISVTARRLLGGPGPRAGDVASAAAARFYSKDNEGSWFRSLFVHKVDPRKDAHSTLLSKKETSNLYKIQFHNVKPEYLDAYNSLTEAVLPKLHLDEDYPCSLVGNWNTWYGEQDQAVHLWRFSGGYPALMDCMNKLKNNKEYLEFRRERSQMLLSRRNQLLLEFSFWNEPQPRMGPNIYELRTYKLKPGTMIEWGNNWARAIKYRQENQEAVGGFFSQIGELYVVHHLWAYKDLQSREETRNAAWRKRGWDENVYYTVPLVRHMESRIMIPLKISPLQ
Chain of Mitogen-activated protein kinase 12 (Homo sapiens) (P53778 whole entry): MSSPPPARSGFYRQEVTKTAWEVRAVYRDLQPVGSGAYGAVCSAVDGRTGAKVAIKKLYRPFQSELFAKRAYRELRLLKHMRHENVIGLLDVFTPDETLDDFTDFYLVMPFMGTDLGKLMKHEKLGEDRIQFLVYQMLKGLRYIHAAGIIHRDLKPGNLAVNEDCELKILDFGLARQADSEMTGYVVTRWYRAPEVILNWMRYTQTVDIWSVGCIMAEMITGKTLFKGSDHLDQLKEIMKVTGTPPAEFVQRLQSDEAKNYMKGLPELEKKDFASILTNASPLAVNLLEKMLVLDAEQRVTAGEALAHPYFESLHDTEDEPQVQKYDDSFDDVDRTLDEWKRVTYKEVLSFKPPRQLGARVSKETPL
Chain of Alpha-2-HS-glycoprotein (Homo sapiens) (P02765 whole entry): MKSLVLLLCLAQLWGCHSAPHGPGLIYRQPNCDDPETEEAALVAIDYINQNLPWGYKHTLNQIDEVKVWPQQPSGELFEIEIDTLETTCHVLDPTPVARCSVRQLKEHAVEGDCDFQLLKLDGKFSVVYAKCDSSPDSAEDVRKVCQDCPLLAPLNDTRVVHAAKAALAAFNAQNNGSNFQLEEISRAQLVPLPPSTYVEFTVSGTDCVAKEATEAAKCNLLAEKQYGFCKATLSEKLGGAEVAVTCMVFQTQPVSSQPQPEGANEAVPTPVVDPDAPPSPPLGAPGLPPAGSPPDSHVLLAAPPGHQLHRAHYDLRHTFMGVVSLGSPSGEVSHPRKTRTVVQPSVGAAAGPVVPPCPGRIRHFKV
Chain of TGF-beta-activated kinase 1 and MAP3K7-binding protein 3 (Homo sapiens) (Q8N5C8 whole entry): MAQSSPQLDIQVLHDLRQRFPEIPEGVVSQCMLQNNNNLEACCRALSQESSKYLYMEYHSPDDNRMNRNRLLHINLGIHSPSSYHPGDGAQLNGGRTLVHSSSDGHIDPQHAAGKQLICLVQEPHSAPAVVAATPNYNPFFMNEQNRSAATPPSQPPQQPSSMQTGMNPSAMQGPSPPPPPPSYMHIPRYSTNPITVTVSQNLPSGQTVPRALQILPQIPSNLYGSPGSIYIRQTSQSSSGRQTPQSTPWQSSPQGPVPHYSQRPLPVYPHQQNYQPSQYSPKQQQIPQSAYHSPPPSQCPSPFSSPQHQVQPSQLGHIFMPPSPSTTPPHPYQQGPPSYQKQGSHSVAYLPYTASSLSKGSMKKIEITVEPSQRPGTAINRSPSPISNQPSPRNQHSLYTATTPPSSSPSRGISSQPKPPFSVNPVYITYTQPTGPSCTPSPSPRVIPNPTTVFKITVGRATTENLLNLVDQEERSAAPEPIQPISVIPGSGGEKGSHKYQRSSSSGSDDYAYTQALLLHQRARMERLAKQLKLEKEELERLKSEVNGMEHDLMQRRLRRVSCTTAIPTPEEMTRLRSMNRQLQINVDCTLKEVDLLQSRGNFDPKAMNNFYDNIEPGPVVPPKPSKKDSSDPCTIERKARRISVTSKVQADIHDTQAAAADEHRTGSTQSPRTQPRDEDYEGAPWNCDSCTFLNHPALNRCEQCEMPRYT

With `C=CC(=O)Nc1ccccc1Nc1nc(Nc2ccc(N3CCN(CCOCCOCCOCCNC(=O)CCCC[C@@H]4SC[C@@H]5NC(=O)N[C@@H]54)CC3)cc2)ncc1Cl`, the outcome in test [1], in test [2], in test [3], in test [4], in test [5] and in test [6] was Active. Moreover, the result in test [7], in test [8], in test [9], in [10], in test [11] and in [12] was Active.
On to `C=CC(=O)Nc1ccccc1Nc1nc(Nc2ccc(N3CCN(C)CC3)cc2)ncc1Cl`, for which the inhibition in test [13] is -8.5%.
In the case of `COc1cc(O)c2c(c1)/C=C/C[C@H](O)[C@H](O)C(=O)/C=C\C[C@H](C)OC2=O`, the outcome with NCI-H23 was Active. For the same molecule, the results for the Activity in [14] and in test [15] were 0.75% and 72%, respectively.

One may read the inhibition as the relative decrease from the control value, in per cent.
